Laboratory results as given in ChEMBL document CHEMBL1146147, “Study on synthesis and biological activity of a galactosylated piperazinyl porphyrin” (Bioorg Med Chem Lett, 2006).
Values after ≈ are worked out from the molar mass of the structure shown.

How the values were obtained:
[1] = Anticancer activity against human HNE1 cells by MTT assay; assay type: functional; conditions: read-out: ID50 (the source's name)
In short: (§1)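 MTT assay of human tumour cell lines (Bel-7404 liver, MCG stomach, HNE1 nasopharyngeal carcinoma) run in the absence of light. ID50 is taken as the concentration giving 50% cell death, in ug/ml.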

[2] = Anticancer activity against human HNE1 cells with irradiation at 6.25 ug/ml after 18 hrs by MTT assay; assay type: functional
In short: (§2)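 Human tumour cells (Bel-7404, MCG, HNE1) incubated 18 h with compound at 6.25 ug/ml at 37 °C in air with 5% CO2. Cells irradiated at 650 nm, 20 J/cm²; parallel wells kept unirradiated. Cell death rate read by MTT.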

[3] = Anticancer activity against human MCG cells by MTT assay; assay type: functional; conditions: read-out: ID50 (the source's name); in short: as §1
[4] = Partition coefficient of the compound; assay type: ADME; conditions: octanol/water
In short: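 Compound distributed between the two non-miscible solvents octanol and water. Reported as the octanol/water partition ratio.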

[5] = test system: BEL-7404 tumor cell line; experiment: Anticancer activity against human Bel7404 cells at 6.25 ug/ml after 18 hrs by MTT assay; assay type: functional
In short: (§3)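 Human tumour cells (Bel-7404 liver, MCG stomach, HNE1 nasopharyngeal) exposed to compound in solution for 18 h at 37 °C under air with 5% CO2, either kept in the dark or irradiated at 650 nm, 20 J/cm². Viability read by MTT; activity reported as percent cell death.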

[6] = Anticancer activity against human HNE1 cells at 6.25 ug/ml after 18 hrs by MTT assay; assay type: functional; in short: as §3
[7] = Anticancer activity against human MCG cells with irradiation at 6.25 ug/ml after 18 hrs by MTT assay; assay type: functional; in short: as §2
[8] = Anticancer activity against human MCG cells at 6.25 ug/ml after 18 hrs by MTT assay; assay type: functional; in short: as §3
[9] = test system: BEL-7404 tumor cell line; experiment: Anticancer activity against human Bel7404 cells with irradiation at 6.25 ug/ml after 18 hrs by MTT assay; assay type: functional; in short: as §2
[10] = test system: BEL-7404 tumor cell line; experiment: Anticancer activity against human Bel7404 cells by MTT assay; assay type: functional; conditions: read-out: ID50 (the source's name); in short: as §1

| Compound | IC50 [1] [µg/mL] | Activity [2] [%] | IC50 [3] [µg/mL] | Ratio [4] | Activity [5] [%] | Activity [6] [%] | Activity [7] [%] | Activity [8] [%] | Activity [9] [%] | IC50 [10] [µg/mL] |
| --- | --- | --- | --- | --- | --- | --- | --- | --- | --- | --- |
| O=C([C@H](O)[C@@H](O)[C@H](O[C@@H]1O[C@H](CO)[C@H](O)[C@H](O)[C@H]1O)[C@H](O)CO)N1CCN(c2ccc(-c3c4nc(c(-c5ccc(N6CCN(C(=O)[C@H](O)[C@@H](O)[C@H](O[C@@H]7O[C@H](CO)[C@H](O)[C@H](O)[C@H]7O)[C@H](O)CO)CC6)cc5)c5ccc([nH]5)c(-c5ccc(N6CCN(C(=O)[C@H](O)[C@@H](O)[C@H](O[C@@H]7O[C@H](CO)[C@H](O)[C@H](O)[C@H]7O)[C@H](O)CO)CC6)cc5)c5nc(c(-c6ccc(N7CCN(C(=O)[C@H](O)[C@@H](O)[C@H](O[C@@H]8O[C@H](CO)[C@H](O)[C@H](O)[C@H]8O)[C@H](O)CO)CC7)cc6)c6ccc3[nH]6)C=C5)C=C4)cc2)CC1 | 33 (≈ 14.3 µM) | 96 | 35 (≈ 15.1 µM) | 18 | 19 | 19 | 96 | 19 | 96 | 29 (≈ 12.5 µM) |
| Nc1ccc(-c2c3nc(c(-c4ccc(N)cc4)c4ccc([nH]4)c(-c4ccc(N)cc4)c4nc(c(-c5ccc(N)cc5)c5ccc2[nH]5)C=C4)C=C3)cc1 | 28 (≈ 41.5 µM) |  | 24 (≈ 35.6 µM) | 42 |  |  |  |  |  | 33 (≈ 48.9 µM) |
| O=c1[nH]cc(F)c(=O)[nH]1 [FLUOROURACIL] |  |  |  |  | 29 | 29 |  | 29 |  |  |
| O=C([C@H](O)[C@@H](O)[C@H](O[C@@H]1O[C@H](CO)[C@H](O)[C@H](O)[C@H]1O)[C@H](O)CO)N1CCNCC1 [GALACTOSYLATEDPIPERAZINE] | > 50 |  | > 50 |  |  |  |  |  |  | > 50 |
